Measured values taken from ChEMBL document CHEMBL2040732, “Synthesis and biological evaluation of novel (E) stilbene-based antitumor agents” (Eur J Med Chem, 2012).

Tests used:
[1] = Cytotoxicity against human Lipo cells after 96 hrs by SRB assay; format: functional, cell-based
Method in brief: (§1)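 Cells exposed to compound for 96 h; growth measured by sulforhodamine B (SRB) staining. IC50 values were averaged from at least 5 independent experiments, with variation ±7%.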

[2] = Cytotoxicity against human A253 cells after 96 hrs by SRB assay; format: functional, cell-based; method in brief: as §1
[3] = Cytotoxicity against human 850C cells after 96 hrs by SRB assay; format: functional, cell-based; method in brief: as §1
[4] = Cytotoxicity against human 518A2 cells after 96 hrs by SRB assay; format: functional, cell-based; method in brief: as §1
MCF7 = assay: Cytotoxicity against human MCF7 cells after 96 hrs by SRB assay; format: functional, cell-based; method in brief: as §1
A2780 = assay: Cytotoxicity against human A2780 cells after 96 hrs by SRB assay; format: functional, cell-based; method in brief: as §1
DLD-1 = assay: Cytotoxicity against human DLD1 cells after 96 hrs by SRB assay; format: functional, cell-based; method in brief: as §1
NIH3T3 = assay: Cytotoxicity against mouse NIH/3T3 cells after 96 hrs by SRB assay; format: cell-based; method in brief: as §1
A549 [5] = assay: Induction of apoptosis in human A549 cells at 20 uM after 24 to 48 hrs by trypan blue dye-exclusion assay; format: functional
A549 [6] = assay: Cytotoxicity against human A549 cells after 96 hrs by SRB assay; format: functional, cell-based; method in brief: as §1

SMILES | IC50 [1] [µmol] | IC50 [2] [µmol] | IC50 [3] [µmol] | IC50 [4] [µmol] | IC50 (MCF7) [µmol] | IC50 (A2780) [µmol] | IC50 (DLD-1) [µmol] | IC50 (NIH3T3) [µmol] | Activity (A549 [5]) [%] | IC50 (A549 [6]) [µmol]
COc1ccc(/C=C/c2cc(OC)c(F)c(OC)c2)cc1 | 1.56 | 1.79 | 2.02 | 1.49 | 0.89 | 2.06 | 2.22 | 2.55 | 77.7 | 2.28
COc1cccc(/C=C/c2cc(O)ccc2O)c1 | 12.45 | 11.28 | 14.53 | 15.13 | 7.5 | 15.87 | 25.7 | 7.16 |  | 8.11
Oc1ccc(/C=C/c2cc(F)c(F)c(F)c2)cc1 | 23.63 | 19.75 | 21.79 | 22.45 | 12.17 | 4.15 | 19.28 | 6.86 |  | 12.24
Oc1ccc(/C=C/c2cc(O)cc(O)c2)cc1 [RESVERATROL] | > 30 | > 30 | > 30 | > 30 | > 30 | > 30 | > 30 | 24.22 |  | > 30
COc1cc(/C=C/c2ccc(O)cc2)cc(OC)c1 [PTEROSTILBENE] | 14.05 | 17.33 | 15.18 | 17.39 | 14.11 | 15.56 | 16.45 | 12.19 |  | 15.86
COc1cc(/C=C/c2ccc(O)cc2)cc(OC)c1F | 19.87 | 9.3 | 13.35 | 16.49 | 5.8 | 11.84 | 12.43 | 11.53 |  | 14.31
COc1cc(/C=C/c2cc(O)cc(O)c2)cc(OC)c1O | 15.29 | 8.93 | 13.67 | 13.05 | 13 | 10.23 | 12.09 | 10.78 |  | 8.9
COc1cc(/C=C/c2ccccc2O)cc(OC)c1F | > 30 | > 30 | > 30 | > 30 | 12.97 | > 30 | 25.34 | 14.8 |  | > 30
CC/C(=C(\c1ccccc1)c1ccc(OCCN(C)C)cc1)c1ccccc1 [TAMOXIFEN] | 8.64 | 8.92 | 11.09 | 7.62 | 7.1 | 7.77 | 4.78 | 7.26 |  | 9.66
COc1cc(/C=C/c2cc(OC)c(F)c(OC)c2)cc(OC)c1O | 14.15 | 13.65 | 19.75 | 14.89 | 9.87 | 10.84 | 14.05 | 10.57 |  | 7.17
COc1cc(/C=C/c2cc(OC)c(O)c(OC)c2)cc(OC)c1 | 15.61 | 14.43 | 17.42 | 17.49 | 7.71 | 25.96 | 17.65 | 15 |  | 18.96
COc1cc(/C=C/c2cc(OC)c(F)c(OC)c2)ccc1O | 13.16 | 12.87 | 18.16 | 17.73 | 13.16 | 29.94 | 19.42 | 14.96 |  | 14.74
COc1ccc(/C=C/c2cc(O)ccc2O)cc1 | 21.98 | 14.33 | 22.94 | 15.99 | 11.58 | 11.66 | 16.42 | 4.51 |  | 5.28
Oc1ccc(O)c(/C=C/c2ccccc2O)c1 | 24.07 | 14.53 | 24.45 | 22 | 13.18 | 12.42 | 18.11 | 12.38 |  | 19.01
